Cl transport mod – modulates chloride dependent transport by human KCC2. Q9H2X9. KCC2 cells, thallium flux FluoZin-2 fluorescence. B-score of Tl+ flux slope (higher = more flux/activation; lower = inhibition) at 10 µM. 190,000 compounds, 2.2% hits;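 active = thallium flux slope and its plate-corrected score both differing from the plate sample mean at a set confidence after two filtering rounds, in either direction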;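 also: slope of fluorescence scaled to starting intensity during 10 to 20 s after thallium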
hERG rescue – compounds protecting human hERG from proarrhythmic drug block. activation (rescue from dofetilide block), less the hit threshold, % at 10 µM. CHO-hERG, FluxOR thallium flux, dofetilide IC70 present. 310,000 compounds, 0.51% hits;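 active = activation above the mean of controls blocked by dofetilide plus 5 SD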;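 also: thallium influx through hERG after potassium depolarization seen as dye fluorescence rise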
KCNQ1 pot – potentiates or activates the human KCNQ1 potassium channel; AID 2648; B-score at 10 µM; 310,000 compounds, 0.35% hits; P51787; CHO-K1 KCNQ1, thallium flux FluxOR fluorescence; active compounds read high;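 active = fluorescence ratio B-score, a plate-corrected score, at least three library SD, with initial intensity B-score within 5 SD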
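Schedule – 37 °C overnight plating, 90-min dark dye load, 20-min compound pretreatment · System – stable KCNQ1 CHO-K1 line · Probe or stimulus – thallium- and potassium-containing depolarizing buffer · Measured by – kinetic FluxOR fluorescence, 10 s baseline plus 110 s post-stimulus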
KCNQ1 block – human KCNQ1 channel inhibition. 310,000 compounds, 1.3% hits. AID 2642. CHO-K1 KCNQ1, FluxOR thallium flux fluorescence; active compounds read high. P51787. B-score at 10 µM;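 active = compounds whose thallium flux B-score, printed positive for inhibition, exceeds three library SD while starting fluorescence stays within three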;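 also: channel opened by potassium depolarization with thallium stimulus after 20 min compound exposure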
KCNK9 inh – human KCNK9 channel inhibition | Q9NPC2 | HEK293 KCNK9, FluxOR thallium flux fluorescence; active compounds read low | B-score at 10 µM | 310,000 compounds, 1.2% hits;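 active = ratio B-score over 3 SD below the library mean, with starting fluorescence within 5 SD of its mean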;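 also: negative B-score means less thallium flux so channel inhibition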
Target sequence (Q9NPC2 whole entry, looked up): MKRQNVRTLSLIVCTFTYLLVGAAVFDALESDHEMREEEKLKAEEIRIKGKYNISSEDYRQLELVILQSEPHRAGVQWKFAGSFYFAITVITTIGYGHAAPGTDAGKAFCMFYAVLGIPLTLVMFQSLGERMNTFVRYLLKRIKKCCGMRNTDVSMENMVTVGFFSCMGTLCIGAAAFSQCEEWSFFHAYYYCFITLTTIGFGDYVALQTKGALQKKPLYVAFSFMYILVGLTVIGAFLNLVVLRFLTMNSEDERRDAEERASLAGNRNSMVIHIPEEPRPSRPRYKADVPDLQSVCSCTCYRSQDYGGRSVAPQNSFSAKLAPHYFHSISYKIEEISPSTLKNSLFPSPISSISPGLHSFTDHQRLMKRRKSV
KCNK3 inh – human KCNK3 channel inhibition, primary screen; O14649; CHO-KCNK3 thallium flux, FluxOR fluorescence; active compounds read low; B-score at 10 µM; 340,000 compounds, 0.84% hits; AID 602410;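 active = B-score under library mean minus 4 SD, starting fluorescence ratio at most library mean plus 5 SD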;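 also: more negative B-score means stronger inhibition of thallium flux through KCNK3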
Target sequence (O14649 whole entry, looked up): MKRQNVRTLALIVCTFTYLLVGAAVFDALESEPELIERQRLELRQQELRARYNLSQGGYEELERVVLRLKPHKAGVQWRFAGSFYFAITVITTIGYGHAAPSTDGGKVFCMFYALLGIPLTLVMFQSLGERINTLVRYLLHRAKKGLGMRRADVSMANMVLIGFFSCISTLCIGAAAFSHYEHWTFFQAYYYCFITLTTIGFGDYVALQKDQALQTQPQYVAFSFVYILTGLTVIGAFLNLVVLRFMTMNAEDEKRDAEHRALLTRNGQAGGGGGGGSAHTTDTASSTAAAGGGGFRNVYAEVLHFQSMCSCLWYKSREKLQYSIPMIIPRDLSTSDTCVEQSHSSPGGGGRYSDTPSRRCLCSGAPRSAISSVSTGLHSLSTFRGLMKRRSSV
KCNQ1 inh valid – reconfirmed blocker of the human KCNQ1 potassium channel; shares compounds with KCNQ1 block; KCNQ1 cell line, FluxOR thallium flux fluorescence; AID 588353; 1,600 compounds, 93% hits; inhibition, % at 10 µM;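 active = primary screen active, with duplicate mean exceeding buffer control mean plus 3 SD of buffer wells, cut at about 28% in these data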;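 also: 0% = buffer control ratio and 100% = XE991 inhibitor control ratio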
CHO KCNQ1 ctr – counter-screen for KCNQ1 inhibitors: effect in parental CHO cells; fluorescence ratio (Tl flux) at 10 µM; shares compounds with KCNQ1 block; parental CHO-K1, FluxOR thallium flux fluorescence ratio; active compounds read low; zero means no signal rise above baseline; 1,600 compounds, 21% hits; AID 588366;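 active = mean of duplicate thallium-flux fluorescence ratios in parental host cells more than 5 SD below the buffer control mean, cut at about 0.38 in these data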;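 also: ratio is peak minus minimum fluorescence divided by baseline fluorescence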
KCNQ1 APC inh – human KCNQ1 inhibition validated by electrophysiology | calls only at 10 µM | shares compounds with KCNQ1 block | KCNQ1-CHO cells, automated patch clamp current | 490 compounds, 20% hits;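 active = KCNQ1 current drop exceeding 3 SD of negative control wells, seen in both duplicate runs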;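 also: steady state current during a 2 s step from -80 to +40 mV; negative values mean current inhibition and positive values mean potentiation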
KCNQ2 spec – KCNQ1 inhibitor that also blocks rat KCNQ2 channel. shares compounds with KCNQ1 block. KCNQ2 cells, FluxOR thallium flux fluorescence. inhibition, % at 10 µM. 1,600 compounds, 71% hits. AID 651746;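 active = mean percent inhibition of the KCNQ2 thallium signal more than 5 SD above the buffer-only control wells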;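 also: KCNQ2 expressed in CHO cells; 0% = buffer control wells and 100% = XE-991 inhibitor control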
KCNQ1-KCNE1 inh – KCNQ1 inhibitor that also blocks human KCNQ1/KCNE1 channel. 1,600 compounds, 77% hits. shares compounds with KCNQ1 block. inhibition, % at 10 µM. KCNQ1/KCNE1 cells, FluxOR thallium flux fluorescence;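 active = mean percent inhibition of duplicate wells above the buffer-only control mean plus 3 SD of those controls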;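 also: 0% = buffer only wells and 100% = XE-991 inhibitor control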
The depositor's hits bear a star; i = inactive; / = not tested or not shown; + = active, no number. Only some compounds are listed: those with a hit (about 4.1% of all), similar ones and a draw of the others.

SMILES | Cl transport mod | hERG rescue | KCNQ1 pot | KCNQ1 block | KCNK9 inh | KCNK3 inh | KCNQ1 inh valid | CHO KCNQ1 ctr | KCNQ2 spec | KCNQ1-KCNE1 inh | others
O=C(NC1CCSc2ccccc21)c1cccc(Br)c1 (configuration not stated) | / | -6.5 | i | 7* | i | i | 31.5* | 0.551 | 82.7%* | 33.5%*
CN(c1cccc(NC(=O)Nc2cccc(Cl)c2)c1)S(C)(=O)=O | -0.596 | -16.6 | i | 16* | i | i | 93.0* | 0.466 | 122.7%* | 82.5%*
CC1CCCCC12NC(=O)N(CC(=O)Nc1nccs1)C2=O (configuration not stated) | / | / | / | / | / | i | / | / | / | /
Cc1ccc(NC(=O)Nc2c(C)[nH]c(=O)[nH]c2=O)cc1Cl | / | -5.9 | i | i | i | i | / | / | / | /
O=C(NCCc1ccccc1)C(=O)NC1CCCCC1 | -1.43 | -1.5 | i | i | i | i | / | / | / | /
Cn1nc(C(C)(C)C)cc1C(=O)NCc1cc(F)cc2c1OCOC2 | 0.821 | -25.2 | i | 7* | i | i | 94.0* | 0.451 | 82.0%* | 34.0%* | KCNQ1 APC inh=+
N#Cc1ccc(NC(=O)Nc2ccc(Cl)cc2)cc1 | -1 | -21.8 | i | 6* | i | i | 0.0 | 0.649 | i | i
CCOc1ccc(N=C2SCCCN2C(=O)c2c(CC)noc2C)cc1 | / | -6.5 | i | i | i | i | / | / | / | /
c1ccc(CCNc2ncnc3ccccc23)cc1 | 0.748 | -16.9 | i | 8* | i | i | 139.0* | 0.484 | 84.3%* | 110.0%* | KCNQ1 APC inh=i
COc1cccc(CCNC(=O)CCc2nnc(Cc3cc(OC)ccc3OC)o2)c1 | / | -6.6 | i | i | i | i | / | / | / | /
O=C(COc1cccc(C(F)(F)F)c1)Nc1ccc(S(=O)(=O)N2CCCCC2)cc1 | / | -6.6 | i | 8* | i | i | 107.0* | 0.504 | 98.7%* | 67.0%* | KCNQ1 APC inh=i
COc1ccc(OC)c(NC(=O)COC(=O)COc2ccc(Nc3ccccc3)cc2)c1 | / | / | / | / | / | i | / | / | / | /
CCN(C(=O)COC(=O)CCOc1cc(C)ccc1C)c1c(N)n(Cc2ccccc2)c(=O)[nH]c1=O | / | / | / | / | / | i | / | / | / | /
Cc1cccc(CSCCNC(=S)Nc2ccccc2)c1 | -0.0354 | -14.4 | i | 7* | i | i | 55.5* | 0.53 | 65.0%* | 98.5%*
O=C(O)c1ccc2c(=O)n3c(nc2c1)/C(=C/c1cccc(Cl)c1Cl)CC3 | / | -0.9 | i | i | i | i | / | / | / | /
COC(=O)c1ccc2c(=O)n(-c3ccccc3)c(SCN3C(=O)c4ccccc4C3=O)nc2c1 | 1.61 | -7.6 | i | 6* | i | i | 87.0* | 0.513 | i | 65.5%*
Cc1ccc(NC(=S)Nc2ccc(Br)cc2)cc1 | -0.0989 | -3.6 | i | 7* | i | i | 48.5* | 0.496 | i | i
CC(NCC(=O)Nc1cc(S(=O)(=O)N2CCOCC2)ccc1Cl)c1ccc(Cl)cc1Cl (configuration not stated) | / | -12.7 | i | 7* | i | i | 70.0* | 0.431 | 60.3%* | 91.5%*
CC(=O)c1cccc(NC(=S)N2CCN(S(=O)(=O)c3ccccc3)CC2)c1 | / | -7.7 | i | i | i | i | / | / | / | /
O=C(NCCc1ccccc1)c1cc2ccccc2oc1=O | / | -5.2 | i | i | i | i | / | / | / | /
Cc1ccc(S(=O)(=O)Nc2ccc(SC(F)F)cc2)c(C)c1 | -0.381 | -9.6 | i | 6* | i | i | 25.5* | 0.445 | i | 135.5%*
O=C(O)/C=C/c1cn(-c2ccccc2)nc1-c1cccc([N+](=O)[O-])c1 | / | -4.8 | i | i | i | i | / | / | / | /
CCOc1ccc2oc(C(=O)N3CCN(c4ccccc4OCC)CC3)c(C)c2c1 | / | -20.7 | i | 6* | i | i | 125.0* | 0.42 | 131.0%* | + | KCNQ1 APC inh=i
CCOc1ccc(NC(=S)Nc2ccc(OC(F)(F)F)cc2)cc1 | -0.428 | -3.0 | i | 7* | i | i | 0.0 | 0.551 | i | i
O=C(Nc1cccnc1)Nc1ccc(F)c(Cl)c1 | / | -19.5 | i | 6* | i | i | 0.0 | 0.557 | i | i
SMILES | Cl transport mod | hERG rescue | KCNQ1 pot | KCNQ1 block | KCNK9 inh | KCNK3 inh | KCNQ1 inh valid | CHO KCNQ1 ctr | KCNQ2 spec | KCNQ1-KCNE1 inh | others
COc1ccc(Nc2cc(C(=O)N3CCc4ccccc4C3)c3ccccc3n2)c(OC)c1 | -1.1 | -13.6 | i | 7* | i | i | 135.0* | 0.419 | 129.7%* | 175.5%* | KCNQ1 APC inh=i
COc1ccc(Nc2ccccc2NC(=O)c2ccccc2Br)cc1 | / | -7.8 | i | 11* | i | i | 89.0* | 0.443 | 94.3%* | 89.5%*
COc1cccc(NC(=S)N(CCN(C)C)Cc2cccs2)c1 | 0.805 | -0.5 | i | i | i | i | / | / | / | /
C=CCc1ccccc1Oc1cc(F)nc(N)n1 | / | -6.9 | i | i | i | i | / | / | / | /
Cc1cc(S(=O)(=O)N2CCN(c3ccccc3C)CC2)ccc1F | / | -11.3 | i | 11* | i | -9.82* | 168.5* | 0.346* | i | i
Cc1cc(C)c(OCC(=O)Nc2ccc(NC(=O)c3ccco3)cc2)c([N+](=O)[O-])c1 | -1.14 | / | / | / | / | i | / | / | / | /
O=C(O)C(c1ccccc1)C1CCCCC1O (configuration not stated) | / | / | / | / | / | i | / | / | / | /
CCCCOC(=O)/C=C/c1ccc(OC(=O)OC)c(OC(=O)OC)c1 | 0.0151 | -4.4 | i | i | i | i | / | / | / | /
CC1CN(C2CCCCC2)C(=S)N(c2ccccc2)C1=O (configuration not stated) | / | / | / | / | / | i | / | / | / | /
CCCOc1ccc(Br)cc1CSC(=N)N | 0.00191 | -16.0 | i | 9* | i | i | 100.5* | 0.461 | 78.0%* | 45.5%* | KCNQ1 APC inh=+
O=C(Nc1ccncc1)Nc1cccc(Cl)c1 | / | -22.5 | i | 7* | i | i | 52.5* | 0.481 | i | 46.0%*
CCc1noc(C)c1C(=O)N1CCCSC1=Nc1ccccc1Cl | / | -16.6 | i | 7* | i | i | 80.5* | 0.429 | 66.3%* | 110.0%*
Cc1ccc(C(=O)Oc2ccc3ccc(=O)oc3c2)cc1 | / | -4.2 | i | i | i | i | / | / | / | /

Screening results as filed in PubChem BioAssay.
